Source: ChEMBL document CHEMBL1123801, “Synthesis and antifungal activity of new 1-vinylimidazoles” (1987)
≈ marks a conversion by molar mass, not a printed value.

Tests used:
Candida albicans [1] = test: Minimum inhibitory concentration (MIC) against Candida albicans; format: functional
Method in brief: (§1)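 Broth microdilution in Sabouraud's glucose broth. Final inocula 1×10^5 cells/mL for the yeast (C. albicans) and 1×10^5 conidia/mL for the mold (A. fumigatus) and the dermatophyte (T. asteroides). MIC read as the fungistatic end point. Lowest value of duplicated experiments.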

Aspergillus fumigatus = test: Minimum inhibitory concentration (MIC) against Aspergillus fumigatus; format: functional; method in brief: as §1
Candida albicans [2] = test: Inhibition of pseudomycelium formation of Candida albicans.; format: functional; conditions: read-out: MEC
Method in brief: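 C. albicans KE-2 (clinical isolate), final inoculum 1×10^6 yeast cells/mL in EMEM with 20% calf serum. Compounds serially diluted by the microtiter dilution system used for MICs. After incubation, wells Giemsa-stained (5% in phosphate buffer) and examined microscopically. MEC (μg/mL) = lowest concentration preventing typical pseudomycelium formation. Lowest value of duplicated experiments.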

Trichophyton benhamiae [3] = test: (§2) Minimum inhibitory concentration against Trichophyton asteroides; format: functional; method in brief: as §1
Trichophyton rubrum [4] = test: Minimum inhibitory concentration against Trichophyton rubrum IFO 5467; format: functional
Method in brief: (§3)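 Agar dilution on Sabouraud's glucose agar. Inocula 1×10^6 cells/mL for the yeast strains (C. albicans IFO 1060, 1388) and 1×10^6 conidia/mL for the dermatophytes (T. mentagrophytes IFO 5809, 5810; T. rubrum IFO 5467, 5807). MIC in μg/mL, lowest value of duplicated experiments.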

Candida albicans [5] = test: Minimum inhibitory concentration against Candida albicans IFO 1060; format: functional; method in brief: as §3
Trichophyton rubrum [6] = test: Minimum inhibitory concentration against Trichophyton rubrum IFO 5807; format: functional; method in brief: as §3
Trichophyton benhamiae [7] = test: Minimum inhibitory concentration against Trichophyton mentagrophytes IFO 5809; format: functional, Arthroderma benhamiae; method in brief: as §3
Candida albicans [8] = test: Minimum inhibitory concentration against Candida albicans IFO 1388; format: functional; method in brief: as §3
Trichophyton benhamiae [9] = test: Minimum inhibitory concentration against Trichophyton mentagrophytes IFO 5810; format: functional, Arthroderma benhamiae; method in brief: as §3
[10] = as §2; format: functional; conditions: Trichophyton benhamiae; method in brief: as §1
[11] = Minimum inhibitory concentration against Aspergillus fumigatus; format: functional, trichophyton asteroides; conditions: Trichophyton benhamiae; method in brief: as §1

MIC (Candida albicans [1]) [mg/L] | MIC (Aspergillus fumigatus) [mg/L] | MIC (Trichophyton benhamiae [3]) [mg/L] | MIC (Trichophyton rubrum [4]) [mg/L] | MIC (Candida albicans [5]) [mg/L] | MIC (Trichophyton rubrum [6]) [mg/L] | MIC (Trichophyton benhamiae [7]) [mg/L] | MIC (Candida albicans [8]) [mg/L] | MIC (Trichophyton benhamiae [9]) [mg/L] | MIC [10] [mg/L] | MIC [11] [mg/L] | Compound | minimal effective concentration (Candida albicans [2]) [µg/mL]
> 100 | > 100 | 12.5 (≈ 43.8 µM) |  |  |  |  |  |  |  |  | CCCOc1ccccc1/C(=C\CN(C)C)n1ccnc1 | 0.31
25 (≈ 97.5 µM) | 0.4 (≈ 1.56 µM) | 0.1 (≈ 0.39 µM) |  |  |  |  |  |  |  |  | C=C(c1ccccc1OCCC(C)C)n1ccnc1 | 0.63
25 (≈ 90.3 µM) | 1.6 (≈ 5.78 µM) | 0.1 (≈ 0.361 µM) |  |  |  |  |  |  |  |  | C/C=C(\c1cc(Cl)ccc1OCCC)n1ccnc1 | 0.63
> 100 | > 100 | 6.3 (≈ 18.5 µM) |  |  |  |  |  |  |  |  | CC(C)COc1ccccc1/C(=C\CN1CCOCC1)n1ccnc1 | 2.5
6.2 (≈ 19.9 µM) | 3.1 (≈ 9.97 µM) | 0.1 (≈ 0.322 µM) | 0.8 (≈ 2.57 µM) | 6.3 (≈ 20.3 µM) | 0.8 (≈ 2.57 µM) | 1.6 (≈ 5.15 µM) | 12.5 (≈ 40.2 µM) | 0.8 (≈ 2.57 µM) |  |  | C=C(c1ccccc1OCc1ccc(Cl)cc1)n1ccnc1 | 
25 (≈ 90.3 µM) | 6.3 (≈ 22.8 µM) | 0.1 (≈ 0.361 µM) |  |  |  |  |  |  |  |  | C/C=C(/c1cc(Cl)ccc1OCCC)n1ccnc1 | 0.63
12.5 (≈ 43 µM) | 0.4 (≈ 1.38 µM) | 0.1 (≈ 0.344 µM) |  |  |  |  |  |  |  |  | C=C(c1ccccc1OCCc1ccccc1)n1ccnc1 | 1.25
12.5 (≈ 36.2 µM) | 3.1 (≈ 8.98 µM) | 0.1 (≈ 0.29 µM) | 0.8 (≈ 2.32 µM) | 12.5 (≈ 36.2 µM) | 0.8 (≈ 2.32 µM) | 1.6 (≈ 4.63 µM) | 12.5 (≈ 36.2 µM) | 1.6 (≈ 4.63 µM) |  |  | C=C(c1cc(Cl)ccc1OCc1ccc(Cl)cc1)n1ccnc1 | 
12.5 (≈ 34.6 µM) | 6.3 (≈ 17.4 µM) | 0.1 (≈ 0.277 µM) |  |  |  |  |  |  |  |  | CC(C)COc1ccccc1/C(=C/CN(C)c1ccccc1)n1ccnc1 | 5
> 100 | > 100 |  |  |  |  |  |  |  | > 100 |  | c1ccc(C(n2ccnc2)n2ccnc2)cc1 | 
12.5 (≈ 48.8 µM) | 0.8 (≈ 3.12 µM) | 0.2 (≈ 0.78 µM) |  |  |  |  |  |  |  |  | CCCOc1ccccc1C(=C(C)C)n1ccnc1 | 0.31
> 100 | > 100 | > 100 |  |  |  |  |  |  |  |  | CCC(CC)=C(c1cc(Cl)ccc1OCc1ccc(Cl)cc1)n1cncn1 | 20
> 100 | > 100 | 0.8 (≈ 2.4 µM) |  |  |  |  |  |  |  |  | CC(C)COc1ccc(Cl)cc1/C(=C\CN(C)C)n1ccnc1 | 2.5
1.6 (≈ 3.94 µM) | 50 (≈ 123 µM) | 1.6 (≈ 3.94 µM) |  |  |  |  |  |  |  |  | C=C(c1ccccc1N(Cc1ccc(Cl)cc1)C(=O)C(F)(F)F)n1ccnc1 | 20
> 100 | > 100 | 6.3 (≈ 21 µM) |  |  |  |  |  |  |  |  | CC(C)COc1ccccc1/C(=C\CN(C)C)n1ccnc1 | 0.16
> 100 | > 100 | 100 (≈ 587 µM) |  |  |  |  |  |  |  |  | C=C(c1ccccc1)n1ccnc1 | > 20
> 100 | > 100 | 25 (≈ 79.8 µM) |  |  |  |  |  |  |  |  | C/C(CN(C)C)=C(/c1ccccc1OCC(C)C)n1ccnc1 | 1.25
6.2 (≈ 17.3 µM) | 0.4 (≈ 1.11 µM) | 0.1 (≈ 0.278 µM) | 0.8 (≈ 2.23 µM) | 6.3 (≈ 17.5 µM) | 0.8 (≈ 2.23 µM) | 0.8 (≈ 2.23 µM) | 12.5 (≈ 34.8 µM) | 0.8 (≈ 2.23 µM) |  |  | CC=C(c1ccccc1OCc1ccc(Cl)c(Cl)c1)n1ccnc1 | 
> 100 | > 100 | 0.8 (≈ 2.3 µM) |  |  |  |  |  |  |  |  | CCC(CC)=C(c1cc(Cl)ccc1OCCC(C)C)n1cncn1 | 1.25
> 100 | > 100 | 12.5 (≈ 37.3 µM) |  |  |  |  |  |  |  |  | CC(C)COc1ccc(Cl)cc1/C(=C\CN(C)C)n1cncn1 | 0.31
> 100 | > 100 |  |  |  |  |  |  |  |  | > 100 | CC(c1cccc(OCc2ccc(Cl)cc2)c1)(n1ccnc1)n1ccnc1 | 
> 100 | > 100 |  |  |  |  |  |  |  | > 100 |  | CC(c1ccccc1)(n1ccnc1)n1ccnc1 | 
50 (≈ 161 µM) | 12.5 (≈ 40.2 µM) | 1.6 (≈ 5.15 µM) |  |  |  |  |  |  |  |  | C=C(c1cccc(OCc2ccc(Cl)cc2)c1)n1ccnc1 | 5
12.5 (≈ 40.2 µM) | 25 (≈ 80.4 µM) | 6.2 (≈ 19.9 µM) |  |  |  |  |  |  |  |  | COc1ccc(Cl)cc1/C(=C/c1ccccc1)n1ccnc1 | > 20
25 (≈ 87.9 µM) | 6.3 (≈ 22.2 µM) | 0.1 (≈ 0.352 µM) |  |  |  |  |  |  |  |  | CC(C)=C(c1ccccc1OCC(C)(C)C)n1ccnc1 | 0.31
50 (≈ 153 µM) | 0.8 (≈ 2.45 µM) |  |  |  |  |  |  |  | 0.1 (≈ 0.306 µM) |  | C=C(c1ccccc1SCc1ccc(Cl)cc1)n1ccnc1 | 
6.2 (≈ 19.1 µM) | 3.1 (≈ 9.54 µM) | 0.1 (≈ 0.308 µM) | 0.8 (≈ 2.46 µM) | 12.5 (≈ 38.5 µM) | 0.8 (≈ 2.46 µM) | 0.8 (≈ 2.46 µM) | 12.5 (≈ 38.5 µM) | 0.8 (≈ 2.46 µM) |  |  | C/C=C(\c1ccccc1OCc1ccc(Cl)cc1)n1ccnc1 | 

Compound | MIC (Candida albicans [1]) [mg/L] | MIC (Aspergillus fumigatus) [mg/L] | MIC (Trichophyton benhamiae [3]) [mg/L] | MIC (Trichophyton rubrum [4]) [mg/L] | MIC (Candida albicans [5]) [mg/L] | MIC (Trichophyton rubrum [6]) [mg/L] | MIC (Trichophyton benhamiae [7]) [mg/L] | MIC (Candida albicans [8]) [mg/L] | MIC (Trichophyton benhamiae [9]) [mg/L] | MIC [10] [mg/L] | MIC [11] [mg/L] | minimal effective concentration (Candida albicans [2]) [µg/mL]
C=C(c1ccccc1OCc1cccc(Cl)c1)n1ccnc1 [CROCONAZOLE] | 3.1 (≈ 9.97 µM) | 3.1 (≈ 9.97 µM) | 0.1 (≈ 0.322 µM) | 0.4 (≈ 1.29 µM) | 6.3 (≈ 20.3 µM) | 0.4 (≈ 1.29 µM) | 0.8 (≈ 2.57 µM) | 12.5 (≈ 40.2 µM) | 0.8 (≈ 2.57 µM) |  |  | 
